Laboratory results published in ChEMBL document CHEMBL3734660, “Inhibitory effect of cytotoxic stilbenes related to resveratrol on the expression of the VEGF, hTERT and c-Myc genes” (Eur J Med Chem, 2015).
Converted amounts (≈) assume the structure as drawn.

Key:
[1] = system: HT-29; experiment: Down regulation of hTERT gene expression in human HT-29 cells at 10 ug/mL after 48 hrs by RT-qPCR analysis relative to control; type: functional
Procedure, shortened: (§1)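 HT-29 or MCF-7 cells grown to 70–80% confluence, serum-starved 24 h, then exposed to compound in DMSO for 48 h; DMSO-only control. Total RNA extracted and transcript measured by RT-qPCR, normalized to β-actin and expressed as percentage of control. At least three measurements; mean ± SEM; one-sample t-test.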

[2] = Selectivity ratio of IC50 for HEK293 cells to IC50 for human MCF7 cells; type: ADME, cell-based; conditions: HEK293 cells versus MCF7 cells, read-out: Ratio IC50
[3] = system: HT-29; experiment: Down regulation of c-Myc gene expression in human HT-29 cells at 10 ug/mL after 48 hrs by RT-qPCR analysis relative to control; type: functional; procedure, shortened: as §1
[4] = system: HT-29; experiment: Inhibition of VEGF protein secretion in human HT-29 cells at 10 ug/mL after 72 hrs by ELISA relative to control; type: functional; design: scale not given: the % may be the effect or the level left
[5] = system: MCF7; experiment: Down regulation of hTERT gene expression in human MCF7 cells at 10 ug/mL after 48 hrs by RT-qPCR analysis relative to control; type: functional; procedure, shortened: as §1
[6] = system: HT-29; experiment: Cytotoxicity against human HT-29 cells assessed inhibition of cell proliferation after 3 days by MTT assay; conditions: HT-29, 72 h
[7] = system: MCF7; experiment: Down regulation of VEGF gene expression in human MCF7 cells at 10 ug/mL after 48 hrs by RT-qPCR analysis relative to control; type: functional; procedure, shortened: as §1
[8] = system: MCF7; experiment: Cytotoxicity against human MCF7 cells assessed inhibition of cell proliferation after 3 days by MTT assay; conditions: MCF7, 72 h
[9] = Selectivity ratio of IC50 for HEK293 cells to IC50 for human HT-29 cells; type: ADME, cell-based; conditions: HEK293 cells versus HT-29 cells, read-out: Ratio IC50
[10] = system: MCF7; experiment: Down regulation of c-Myc gene expression in human MCF7 cells at 10 ug/mL after 48 hrs by RT-qPCR analysis relative to control; type: functional; procedure, shortened: as §1
[11] = system: HEK293; experiment: Cytotoxicity against HEK293 cells assessed inhibition of cell proliferation after 3 days by MTT assay; conditions: Homo sapiens, HEK293, 72 h
[12] = system: HT-29; experiment: Down regulation of VEGF gene expression in human HT-29 cells at 10 ug/mL after 48 hrs by RT-qPCR analysis relative to control; type: functional; procedure, shortened: as §1
[13] = system: MCF7; experiment: Inhibition of VEGF protein secretion in human MCF7 cells at 10 ug/mL after 72 hrs by ELISA relative to control; type: functional; design: scale not given: the % may be the effect or the level left
[14] = system: HT-29; experiment: Inhibition of VEGF protein secretion in human HT-29 cells at 1 ng/mL after 72 hrs by ELISA relative to control; type: functional; design: scale not given: the % may be the effect or the level left
[15] = system: MCF7; experiment: Down regulation of VEGF gene expression in human MCF7 cells at 2 ng/mL after 48 hrs by RT-qPCR analysis relative to control; type: functional; procedure, shortened: as §1
[16] = system: HT-29; experiment: Down regulation of c-Myc gene expression in human HT-29 cells at 3 ng/mL after 48 hrs by RT-qPCR analysis relative to control; type: functional; procedure, shortened: as §1
[17] = system: HT-29; experiment: Down regulation of VEGF gene expression in human HT-29 cells at 2 ng/mL after 48 hrs by RT-qPCR analysis relative to control; type: functional; procedure, shortened: as §1
[18] = system: MCF7; experiment: Inhibition of VEGF protein secretion in human MCF7 cells at 2 ng/mL after 72 hrs by ELISA relative to control; type: functional; design: scale not given: the % may be the effect or the level left
[19] = Inhibition of VEGF protein secretion in human HT-29 cells at 2 ng/mL after 72 hrs by ELISA relative to control; type: functional; design: scale not given: the % may be the effect or the level left
[20] = system: HT-29; experiment: Down regulation of c-Myc gene expression in human HT-29 cells at 2 ng/mL after 48 hrs by RT-qPCR analysis relative to control; type: functional; procedure, shortened: as §1
[21] = system: MCF7; experiment: Down regulation of hTERT gene expression in human MCF7 cells at 2 ng/mL after 48 hrs by RT-qPCR analysis relative to control; type: functional; procedure, shortened: as §1
[22] = system: HT-29; experiment: Down regulation of VEGF gene expression in human HT-29 cells at 1 ng/mL after 48 hrs by RT-qPCR analysis relative to control; type: functional; procedure, shortened: as §1
[23] = system: HT-29; experiment: Down regulation of hTERT gene expression in human HT-29 cells at 3 ng/mL after 48 hrs by RT-qPCR analysis relative to control; type: functional; procedure, shortened: as §1
[24] = system: HT-29; experiment: Potency index, ratio of compound activity to resveratrol activity for down regulation of c-Myc gene expression in human HT-29 cells; type: functional
[25] = system: MCF7; experiment: Potency index, ratio of compound activity to resveratrol activity for down regulation of hTERT gene expression in human MCF7 cells; type: functional
[26] = system: HT-29; experiment: Down regulation of hTERT gene expression in human HT-29 cells at 2 ng/mL after 48 hrs by RT-qPCR analysis relative to control; type: functional; procedure, shortened: as §1
[27] = system: MCF7; experiment: Potency index, ratio of compound activity to resveratrol activity for down regulation of c-Myc gene expression in human MCF7 cells; type: functional
[28] = system: MCF7; experiment: Down regulation of c-Myc gene expression in human MCF7 cells at 2 ng/mL after 48 hrs by RT-qPCR analysis relative to control; type: functional; procedure, shortened: as §1
[29] = system: MCF7; experiment: Down regulation of hTERT gene expression in human MCF7 cells at 1 ng/mL after 48 hrs by RT-qPCR analysis relative to control; type: functional; procedure, shortened: as §1
[30] = system: MCF7; experiment: Inhibition of VEGF protein secretion in human MCF7 cells at 1 ng/mL after 72 hrs by ELISA relative to control; type: functional; design: scale not given: the % may be the effect or the level left
[31] = system: HT-29; experiment: Down regulation of hTERT gene expression in human HT-29 cells at 1 ng/mL after 48 hrs by RT-qPCR analysis relative to control; type: functional; procedure, shortened: as §1
[32] = system: HT-29; experiment: Down regulation of c-Myc gene expression in human HT-29 cells at 1 ng/mL after 48 hrs by RT-qPCR analysis relative to control; type: functional; procedure, shortened: as §1
[33] = system: HT-29; experiment: Down regulation of VEGF gene expression in human HT-29 cells at 3 ng/mL after 48 hrs by RT-qPCR analysis relative to control; type: functional; procedure, shortened: as §1
[34] = system: MCF7; experiment: Potency index, ratio of compound activity to resveratrol activity for down regulation of VEGF gene expression in human MCF7 cells; type: functional
[35] = system: HT-29; experiment: Potency index, ratio of compound activity to resveratrol activity for down regulation of hTERT gene expression in human HT-29 cells; type: functional
[36] = system: MCF7; experiment: Down regulation of c-Myc gene expression in human MCF7 cells at 1 ng/mL after 48 hrs by RT-qPCR analysis relative to control; type: functional; procedure, shortened: as §1
[37] = system: HT-29; experiment: Inhibition of VEGF protein secretion in human HT-29 cells at 3 ng/mL after 72 hrs by ELISA relative to control; type: functional; design: scale not given: the % may be the effect or the level left
[38] = system: MCF7; experiment: Down regulation of VEGF gene expression in human MCF7 cells at 1 ng/mL after 48 hrs by RT-qPCR analysis relative to control; type: functional; procedure, shortened: as §1

Oc1ccc(/C=C/c2cc(O)cc(O)c2)cc1 [RESVERATROL]
Activity [1]: 57% | selectivity ratio [2]: 0.4 | Activity [3]: 51% | Activity [4]: 78% | Activity [5]: 77% | IC50 [6]: 34.1 µg/mL (≈ 149 µM) | Activity [7]: 54% | IC50 [8]: 16.1 µg/mL (≈ 70.5 µM) | selectivity ratio [9]: 0.2 | Activity [10]: 41% | IC50 [11]: 7.1 µg/mL (≈ 31.1 µM) | Activity [12]: 65% | Activity [13]: 100%

COc1ccc(/C=C/c2ccc(N)cc2)cc1
Activity [14]: 92% | Activity [15]: 36% | Activity [16]: 69% | Activity [17]: 66% | Activity [18]: 75% | Activity [19]: 84% | Activity [20]: 71% | Activity [21]: 51% | selectivity ratio [2]: 5.7 | Activity [22]: 65% | Activity [23]: 48% | Ratio [24]: 3000 | Ratio [25]: 3000 | Activity [26]: 100% | IC50 [6]: 0.0036 µg/mL (≈ 0.016 µM) | IC50 [8]: 0.0021 µg/mL (≈ 0.00932 µM) | Ratio [27]: 3000 | Activity [28]: 30% | Activity [29]: 80% | Activity [30]: 100% | Activity [31]: 100% | selectivity ratio [9]: 3.4 | Activity [32]: 88% | Activity [33]: 67% | IC50 [11]: 0.012 µg/mL (≈ 0.0533 µM) | Ratio [34]: 5000 | Ratio [35]: 3000 | Activity [36]: 54% | Activity [37]: 59% | Activity [38]: 48%

COc1cccc(/C=C/c2cccc(O)c2)c1
Activity [1]: 41% | selectivity ratio [2]: 1.5 | Activity [3]: 59% | Activity [4]: 65% | IC50 [6]: 11.5 µg/mL (≈ 50.8 µM) | IC50 [8]: 13 µg/mL (≈ 57.5 µM) | selectivity ratio [9]: 1.6 | IC50 [11]: 19 µg/mL (≈ 84 µM) | Activity [12]: 60%

COc1ccccc1/C=C/c1ccc(O)cc1
Activity [1]: 100% | selectivity ratio [2]: 2.2 | Activity [3]: 100% | Activity [4]: 67% | IC50 [6]: 24 µg/mL (≈ 106 µM) | IC50 [8]: 19 µg/mL (≈ 84 µM) | selectivity ratio [9]: 1.7 | IC50 [11]: 41 µg/mL (≈ 181 µM) | Activity [12]: 46%

COc1ccc(/C=C/c2ccccc2O)cc1 [2-hydroxy-4'-methoxystilbene]
Activity [1]: 72% | selectivity ratio [2]: 1.2 | Activity [3]: 58% | Activity [4]: 69% | IC50 [6]: 10 µg/mL (≈ 44.2 µM) | IC50 [8]: 17 µg/mL (≈ 75.1 µM) | selectivity ratio [9]: 2.1 | IC50 [11]: 21 µg/mL (≈ 92.8 µM) | Activity [12]: 41%

COc1ccc(/C=C/c2cccc(O)c2)cc1
Activity [1]: 48% | selectivity ratio [2]: 1.1 | Activity [3]: 46% | Activity [4]: 73% | IC50 [6]: 22 µg/mL (≈ 97.2 µM) | IC50 [8]: 21 µg/mL (≈ 92.8 µM) | selectivity ratio [9]: 1.1 | IC50 [11]: 24 µg/mL (≈ 106 µM) | Activity [12]: 38%

COc1ccccc1/C=C/c1cccc(O)c1
Activity [1]: 52% | selectivity ratio [2]: 1 | Activity [3]: 100% | Activity [4]: 69% | IC50 [6]: 17 µg/mL (≈ 75.1 µM) | IC50 [8]: 24.3 µg/mL (≈ 107 µM) | selectivity ratio [9]: 1.4 | IC50 [11]: 24 µg/mL (≈ 106 µM) | Activity [12]: 77%
